How the values were obtained:
Conditions in all cases: in vivo
Rattus norvegicus [1] = species on record: Rattus norvegicus; experiment: Biodistribution of Gd-LDTA (conjugated with galactose BSA) protein using [111In]- in mature female Sprague-Dawley rat kidney after injecting for 4 hour.; type: ADME, organism-based
Procedure, shortened: (§1)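 Conjugate of SCN-LDTPA with BSA, mannosylated BSA or galactosylated BSA (10 equiv chelate, pH 9 bicine, RT 24 h; FPLC-purified) was labelled with 340 μCi 111In acetate at pH 5.5 for 45 min. It was then gel-filtered (Biospin-6) and checked for purity by FPLC. Mature female Sprague-Dawley rats received 19 μg of conjugate. Four rats per time point (1, 4, 24, 48 h) were killed; blood, liver, bone, kidney and colon were taken and %ID/organ was calculated.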

Rattus norvegicus [2] = species on record: Rattus norvegicus; experiment: Biodistribution of Gd-LDTA (conjugated with galactose BSA) protein using [111In]- in mature female Sprague-Dawley rat bone after injecting for 24 hour.; type: ADME, organism-based, Bone element; procedure, shortened: as §1
Rattus norvegicus [3] = species on record: Rattus norvegicus; experiment: Biodistribution of Gd-LDTA (conjugated with galactose BSA) protein using [111In]- in mature female Sprague-Dawley rat bone marrow after injecting for 48 hour.; type: ADME, organism-based
Rattus norvegicus [4] = species on record: Rattus norvegicus; experiment: Biodistribution of In-LDTA (conjugated with mannoseBSA) protein using [111In]- in mature female Sprague-Dawley rat colon after injecting for 48 hour.; type: ADME, organism-based
Procedure, shortened: (§2)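 SCN-LDTPA was coupled (pH 9 bicine, 24 h, RT) to BSA, mannosylated BSA or galactosylated BSA and FPLC-purified. The conjugate (400 μg) was labeled with 340 μCi 111In acetate at pH 5.5 for 45 min and gel-filtered. Mature female Sprague-Dawley rats received 19 μg of conjugate; four rats per time point. Blood, liver, bone, kidney and colon were taken and reported as %ID/organ.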

Rattus norvegicus [5] = species on record: Rattus norvegicus; experiment: Biodistribution of Gd-LDTA (conjugated with galactose BSA) protein using [111In]- in mature female Sprague-Dawley rat blood after injecting for 4 hour.; type: ADME, organism-based; procedure, shortened: as §1
Rattus norvegicus [6] = species on record: Rattus norvegicus; experiment: Biodistribution of Gd-LDTA (conjugated with mannose BSA) protein using [111In]- in mature female Sprague-Dawley rat bone after injecting for 4 hour.; type: ADME, organism-based, Bone element; procedure, shortened: as §1
Rattus norvegicus [7] = species on record: Rattus norvegicus; experiment: Biodistribution of Gd-LDTA (conjugated with galactose BSA) protein using [111In]- in mature female Sprague-Dawley rat kidney after injecting for 96 hour.; type: ADME, organism-based
Rattus norvegicus [8] = species on record: Rattus norvegicus; experiment: Biodistribution of Gd-LDTA (conjugated with galactose BSA) protein using [111In]- in mature female Sprague-Dawley rat bone after injecting for 48 hour.; type: ADME, organism-based, Bone element; procedure, shortened: as §1
Rattus norvegicus [9] = species on record: Rattus norvegicus; experiment: Biodistribution of In-LDTA (conjugated with mannoseBSA) protein using [111In]- in mature female Sprague-Dawley rat bone after injecting for 4 hour.; type: ADME, organism-based, Bone element; procedure, shortened: as §2
Rattus norvegicus [10] = species on record: Rattus norvegicus; experiment: Biodistribution of In-LDTA (conjugated with mannoseBSA) protein using [111In]- in mature female Sprague-Dawley rat liver after injecting for 24 hour.; type: ADME, organism-based; procedure, shortened: as §2
Rattus norvegicus [11] = species on record: Rattus norvegicus; experiment: Biodistribution of In-LDTA (conjugated with BSA) protein using [111In]- in mature female Sprague-Dawley rat bone after injecting for 4 hour.; type: ADME, organism-based, Bone element; procedure, shortened: as §2
Rattus norvegicus [12] = species on record: Rattus norvegicus; experiment: Biodistribution of In-LDTA (conjugated with galactose BSA)protein using [111In]- in mature female Sprague-Dawley rat kidney after injecting for 48 hour.; type: ADME, organism-based; procedure, shortened: as §2
Rattus norvegicus [13] = species on record: Rattus norvegicus; experiment: Biodistribution of Gd-LDTA (conjugated with mannose BSA) protein using [111In]- in mature female Sprague-Dawley rat liver after injecting for 96 hour.; type: ADME, organism-based
Rattus norvegicus [14] = species on record: Rattus norvegicus; experiment: Biodistribution of Gd-DTA (conjugated with BSA)protein using [111In]- in mature female Sprague-Dawley rat bone marrow after injecting for 1 hour.; type: ADME, organism-based
Rattus norvegicus [15] = species on record: Rattus norvegicus; experiment: Biodistribution of Gd-LDTA (conjugated with galactose BSA) protein using [111In]- in mature female Sprague-Dawley rat blood after injecting for 1 hour.; type: ADME, organism-based; procedure, shortened: as §1
Rattus norvegicus [16] = species on record: Rattus norvegicus; experiment: Biodistribution of In-LDTA (conjugated with mannoseBSA) protein using [111In]- in mature female Sprague-Dawley rat bone after injecting for 48 hour.; type: ADME, organism-based, Bone element; procedure, shortened: as §2
Rattus norvegicus [17] = species on record: Rattus norvegicus; experiment: Biodistribution of Gd-LDTA (conjugated with mannose BSA) protein using [111In]- in mature female Sprague-Dawley rat bone marrow after injecting for 24 hour.; type: ADME, organism-based
Rattus norvegicus [18] = species on record: Rattus norvegicus; experiment: Biodistribution of In-LDTA (conjugated with mannoseBSA) protein using [111In]- in mature female Sprague-Dawley rat bone after injecting for 24 hour.; type: ADME, organism-based, Bone element; procedure, shortened: as §2
Rattus norvegicus [19] = species on record: Rattus norvegicus; experiment: Biodistribution of Gd-DTA (conjugated with BSA)protein using [111In]- in mature female Sprague-Dawley rat colon after injecting for 1 hour.; type: ADME, organism-based; procedure, shortened: as §1
Rattus norvegicus [20] = species on record: Rattus norvegicus; experiment: Biodistribution of Gd-LDTA (conjugated with mannose BSA) protein using [111In]- in mature female Sprague-Dawley rat kidney after injecting for 48 hour.; type: ADME, organism-based
Rattus norvegicus [21] = species on record: Rattus norvegicus; experiment: Biodistribution of In-LDTA (conjugated with mannoseBSA) protein using [111In]- in mature female Sprague-Dawley rat colon after injecting for 4 hour.; type: ADME, organism-based; procedure, shortened: as §2
Rattus norvegicus [22] = species on record: Rattus norvegicus; experiment: Biodistribution of Gd-DTA (conjugated with BSA)protein using [111In]- in mature female Sprague-Dawley rat blood after injecting for 96 hour.; type: ADME, organism-based
Rattus norvegicus [23] = species on record: Rattus norvegicus; experiment: Biodistribution of In-LDTA (conjugated with galactose BSA)protein using [111In]- in mature female Sprague-Dawley rat blood after injecting for 4 hour.; type: ADME, organism-based; procedure, shortened: as §2
Rattus norvegicus [24] = species on record: Rattus norvegicus; experiment: Biodistribution of Gd-LDTA (conjugated with mannose BSA) protein using [111In]- in mature female Sprague-Dawley rat kidney after injecting for 96 hour.; type: ADME, organism-based
Rattus norvegicus [25] = species on record: Rattus norvegicus; experiment: Biodistribution of Gd-DTA (conjugated with BSA)protein using [111In]- in mature female Sprague-Dawley rat kidney after injecting for 96 hour.; type: ADME, organism-based
Rattus norvegicus [26] = species on record: Rattus norvegicus; experiment: Biodistribution of In-LDTA (conjugated with galactose BSA)protein using [111In]- in mature female Sprague-Dawley rat colon after injecting for 1 hour.; type: ADME, organism-based; procedure, shortened: as §2
Rattus norvegicus [27] = species on record: Rattus norvegicus; experiment: Biodistribution of In-LDTA (conjugated with mannoseBSA) protein using [111In]- in mature female Sprague-Dawley rat kidney after injecting for 4 hour.; type: ADME, organism-based; procedure, shortened: as §2
Rattus norvegicus [28] = species on record: Rattus norvegicus; experiment: Biodistribution of In-LDTA (conjugated with mannoseBSA)protein using [111In]- in mature female Sprague-Dawley rat blood after injecting for 1 hour.; type: ADME, organism-based; procedure, shortened: as §2
Rattus norvegicus [29] = species on record: Rattus norvegicus; experiment: Biodistribution of In-LDTA (conjugated with galactose BSA)protein using [111In]- in mature female Sprague-Dawley rat blood after injecting for 48 hour.; type: ADME, organism-based; procedure, shortened: as §2
Rattus norvegicus [30] = species on record: Rattus norvegicus; experiment: Biodistribution of In-LDTA (conjugated with BSA)protein using [111In]- in mature female Sprague-Dawley rat colon after injecting for 48 hr.; type: ADME, organism-based; procedure, shortened: as §2
Rattus norvegicus [31] = species on record: Rattus norvegicus; experiment: Biodistribution of Gd-LDTA (conjugated with mannose BSA) protein using [111In]- in mature female Sprague-Dawley rat bone after injecting for 48 hour.; type: ADME, organism-based, Bone element; procedure, shortened: as §1
Rattus norvegicus [32] = species on record: Rattus norvegicus; experiment: Biodistribution of In-LDTA (conjugated with mannoseBSA) protein using [111In]- in mature female Sprague-Dawley rat kidney after injecting for 48 hour.; type: ADME, organism-based; procedure, shortened: as §2
Rattus norvegicus [33] = species on record: Rattus norvegicus; experiment: Biodistribution of Gd-DTA (conjugated with BSA)protein using [111In]- in mature female Sprague-Dawley rat liver after injecting for 1 hour.; type: ADME, organism-based; procedure, shortened: as §1
Rattus norvegicus [34] = species on record: Rattus norvegicus; experiment: Biodistribution of In-LDTA (conjugated with BSA) protein using [111In]- in mature female Sprague-Dawley rat kidney after injecting for 1 hour.; type: ADME, organism-based; procedure, shortened: as §2
Rattus norvegicus [35] = species on record: Rattus norvegicus; experiment: Biodistribution of Gd-DTA (conjugated with BSA)protein using [111In]- in mature female Sprague-Dawley rat liver after injecting for 4 hour.; type: ADME, organism-based; procedure, shortened: as §1
Rattus norvegicus [36] = species on record: Rattus norvegicus; experiment: Biodistribution of Gd-DTA (conjugated with BSA)protein using [111In]- in mature female Sprague-Dawley rat liver after injecting for 24 hour.; type: ADME, organism-based; procedure, shortened: as §1

For `Nc1ccc(CC(C(=O)O)N(CCN(CC(=O)O)CC(=O)O)CCN(CC(=O)O)CC(=O)O)cc1` (stereo unspecified), the ID/organ (Rattus norvegicus [1]) was 0.105%, the ID/organ (Rattus norvegicus [2]) was 7.01% and the ID/organ (Rattus norvegicus [3]) was 0.061%. The ID/organ (Rattus norvegicus [4]) was 0.542%, the ID/organ (Rattus norvegicus [5]) was 0.045% and the ID/organ (Rattus norvegicus [6]) was 16.4%. The ID/organ (Rattus norvegicus [7]) was 0.193%, the ID/organ (Rattus norvegicus [8]) was 8.7% and the ID/organ (Rattus norvegicus [9]) was 10.1%. For the same compound, the ID/organ (Rattus norvegicus [10]) was 75.2%, the ID/organ (Rattus norvegicus [11]) was 19.1% and the ID/organ (Rattus norvegicus [12]) was 0.14%. The ID/organ (Rattus norvegicus [13]) was 24.4%, the ID/organ (Rattus norvegicus [14]) was 1.19% and the ID/organ (Rattus norvegicus [15]) was 0.207%. It also gave an ID/organ (Rattus norvegicus [16]) of 9.84%, an ID/organ (Rattus norvegicus [17]) of 2.13% and an ID/organ (Rattus norvegicus [18]) of 8.9%. For the same compound, the ID/organ (Rattus norvegicus [19]) was 0.952%, the ID/organ (Rattus norvegicus [20]) was 0.379% and the ID/organ (Rattus norvegicus [21]) was 0.156%. The ID/organ (Rattus norvegicus [22]) was 0.418%, the ID/organ (Rattus norvegicus [23]) was 0.0462% and the ID/organ (Rattus norvegicus [24]) was 0.405%. It also gave an ID/organ (Rattus norvegicus [25]) of 2.73%, an ID/organ (Rattus norvegicus [26]) of 0.0098% and an ID/organ (Rattus norvegicus [27]) of 0.244%. For the same compound, the ID/organ (Rattus norvegicus [28]) was 0.255%, the ID/organ (Rattus norvegicus [29]) was 0.0267% and the ID/organ (Rattus norvegicus [30]) was 5.52%. The ID/organ (Rattus norvegicus [31]) was 20.4%, the ID/organ (Rattus norvegicus [32]) was 0.465% and the ID/organ (Rattus norvegicus [33]) was 14.2%. It also gave an ID/organ (Rattus norvegicus [34]) of 3.15%, an ID/organ (Rattus norvegicus [35]) of 18.6% and an ID/organ (Rattus norvegicus [36]) of 20%.
